Compound activity: PubChem BioAssay, Broad Institute
Only some compounds are listed: those with a hit (about 2.6% of all), similar ones and a draw of the others.
INS-1E GSIS act: primary screen for activators of insulin secretion dependent on glucose, INS-1E cells, GLuc reporter luminescence; INS-1E GLuc reporter insulin secretion, 2-3 h; activation, % at 16.6 µM; actives 0.61% (n = 370,000); AID 743287;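 active = lowest replicate activation of at least 40%, so every replicate reaches that level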;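 also: 0% = median of neutral control wells and 100% = median of IBMX positive control wells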
E-selectin induc: induces E-selectin expression in human endothelial cells; HUVEC E-selectin immunofluorescence imaging; normalized: neutral wells 0, TNF-alpha wells 100; activation, % at 7.58 µM; actives 0.37% (n = 260,000); P16581; AID 686992;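 active = mean E-selectin-positive cell signal at least 10% of the positive control, reached in at least 60% of replicates, without over 20% cell loss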
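assay system = HUVEC, human umbilical vein endothelial cells | input = 3,000 HUVEC seeded per well | medium = EGM-2 growth medium on 0.1% gelatin-coated wells | dosing = one compound dose added by pin transfer | signal = immunofluorescence imaging | read-out basis = % PE-positive cells | control set = TNF-alpha, DMSO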
rRNA inh HTS: inhibitors of bacterial rRNA selective over humanized ribosomes. E. coli WT GFP vs humanized-ribosome RFP mutants, fluorescence, 24 h; active compounds read low; DMSO median 0, no signal -100. GFP signal change (wild-type ribosome), % (concentration not given with the values). actives 1.6% (n = 350,000);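 active = significant combined selectivity score with lowered wild-type GFP, culture density cut under 30%, mutant RFP and density less affected; inactive = any of these conditions unmet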
RAD54 branch: RAD54 (human) branch migration inhibition | Q92698 | RAD54 Holliday junction branch migration, FAM/BHQ fluorescence | inhibition, % at 10.4 µM | actives 0.14% (n = 360,000);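 active = mean normalized replicate activity at least 40 and at least half of replicates scoring 40 or more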;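 also: 0% = median of neutral control wells and 100% = median of positive control wells; inhibitors cause a drop in the FAM fluorescence signal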
AF4-AF9 inh: blocks AF4 peptide binding to human AF9 | actives 0.47% (n = 350,000) | AlphaScreen, biotin-AF4 peptide binding to FLAG-AF9 | inhibition, % at 10 µM | P42568;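 active = every replicate reaching a set inhibition limit, whatever the replicate mean, cut at about 25% in these data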;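 also: 0% = plate neutral control median and 100% = total signal loss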
RAD52 anneal inh: blocks human RAD52 DNA annealing; P43351; recombinant RAD52 DNA annealing, FRET fluorescence; inhibition, % at 18.7 µM; actives 0.46% (n = 360,000);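 active = every replicate showing at least 50% inhibition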
Target sequence (P43351 whole entry, looked up): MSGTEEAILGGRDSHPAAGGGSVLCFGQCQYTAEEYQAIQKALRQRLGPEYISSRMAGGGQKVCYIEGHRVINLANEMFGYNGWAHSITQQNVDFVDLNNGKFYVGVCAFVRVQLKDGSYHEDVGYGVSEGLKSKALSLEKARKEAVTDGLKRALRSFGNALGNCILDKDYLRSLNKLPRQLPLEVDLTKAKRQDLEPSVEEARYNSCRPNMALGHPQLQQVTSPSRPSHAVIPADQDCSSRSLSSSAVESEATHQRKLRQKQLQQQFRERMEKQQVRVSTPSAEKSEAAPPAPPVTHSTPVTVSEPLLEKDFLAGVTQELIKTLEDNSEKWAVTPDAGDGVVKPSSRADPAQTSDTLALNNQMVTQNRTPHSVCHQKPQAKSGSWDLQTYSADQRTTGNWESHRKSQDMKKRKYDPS
* marks the source's active call; other numbers are inactive results; · = no result shown; ! = not active in a repeat.

SMILES | INS-1E GSIS act | E-selectin induc | rRNA inh HTS | RAD54 branch | AF4-AF9 inh | RAD52 anneal inh
C[C@@H]1CN([C@@H](C)CO)C(=O)c2cccc(NS(=O)(=O)c3ccc(Cl)cc3)c2O[C@@H]1CN(C)C(=O)Nc1ccc(F)cc1 | -33 | 0 | -2 | 5 | 1 | 8
CCCN1C(=O)C(O)(C/C(C)=N/O)c2ccccc21 (centres undefined) | 50* | · | · | -9 | · | ·
CC(=O)Nc1cccc(C(=O)OCc2ccccc2)c1 | · | · | · | -13 | · | ·
C[C@H](CO)N1C[C@H](C)[C@H](CN(C)C(=O)Nc2ccc3c(c2)OCO3)OCCCC[C@H](C)Oc2ccc(NC(=O)Nc3ccc(F)cc3)cc2C1=O | -10 | 0 | 3 | 2 | -4 | 18
C[C@@H]1CN([C@H](C)CO)C(=O)c2cc(-c3ccccc3)cnc2O[C@@H]1CN(C)C(=O)c1ccccn1 | 10 | 0 | 8 | 4 | -3 | -10
CN1c2ccc(C3=CCCCC3)cc2[C@@H]2[C@@H](CCN2C(=O)C2CCCCC2)[C@H]1CO | -12 | 0 | -3 | · | 25* | -1
COc1ccc(CCNC(=O)CSc2ccccn2)cc1OC | 11 | · | 13 | · | -1 | -4
CCOc1ccc(OCc2ccc(C(=O)NN)o2)cc1 | · | 9 | -13 | · | -1 | -15
COc1ccc(NC(=O)N(C)C[C@H]2OCCCC[C@H](C)Oc3ccc(NC(=O)Nc4ccc5c(c4)OCO5)cc3C(=O)N([C@@H](C)CO)C[C@H]2C)cc1 | 9 | 0 | 3 | · | 0 | -10
CCN(CC)c1ccc(NC(=O)CSc2nc(C)cc(=O)[nH]2)cc1 | -8 | -1 | -14* | -7 | -3 | -12
Cc1cc(N)n(-c2ccc(S(=O)(=O)c3ccc(C(C)C)cc3)cc2)n1 | 0 | · | -26* | · | -2 | -7
COc1cccc(S(=O)(=O)N[C@@H]2CC[C@@H](CCn3cc(-c4ccccc4OC)nn3)O[C@@H]2CO)c1 | 17 | 0 | -6 | 2 | 1 | 7
C[C@@H]1CN([C@@H](C)CO)C(=O)c2cc(C#CCN(C)C)cnc2O[C@H]1CN(C)Cc1ccc(-c2ccccc2)cc1 | 13 | 0 | 3 | 6 | 34*! | 10
Cc1noc(C)c1COc1cccc(C(=O)Oc2ccc3c(c2)OCO3)c1 | 10 | · | -35* | 1 | · | -8
O=S(=O)(c1ccc(Cl)c(NC(=S)Nc2ccccc2N2CCOCC2)c1)N1CCOCC1 | 0 | 0 | 11 | · | -1 | -7
COc1ccc(C(=O)CSc2nnc(-c3cccs3)n2-c2ccccc2)cc1 | 46* | · | · | 4 | · | ·
CNC[C@H]1Oc2cc(C#Cc3ccc(OC)cc3)ccc2S(=O)(=O)N([C@H](C)CO)C[C@@H]1C | -10 | -2 | -2 | -4 | 9 | 56*
COc1ccccc1CNC(=O)C[C@@H]1C[C@@H]2c3cc(NC(=O)Nc4ccccc4F)ccc3O[C@@H]2[C@H](CO)O1 | 23 | 1 | -2 | 0 | -1 | 6
COc1ccc(S(=O)(=O)N2CCc3ccccc32)cc1C(=O)Nc1cccnc1 | 50* | · | 2 | 2 | 2 | -10
CNC[C@H]1Oc2ccc(NS(C)(=O)=O)cc2CC(=O)N([C@@H](C)CO)C[C@@H]1C | 4 | -2 | 7 | -4 | -4 | 1
C[C@H](CO)N1C[C@H](C)[C@H](CN(C)C(=O)Cc2ccncc2)Oc2ncc(C#CC3(O)CCCC3)cc2C1=O | 7 | 0 | 6 | 0 | -1 | -15
CCOC(=O)c1cnc2c(c(C3CC3)nn2C)c1N1CCOCC1 | 32 | 29* | -18 | -3 | 1 | -16
CCOC(=O)Cn1c(=NC(=O)c2sc3ccccc3c2Cl)sc2cc(S(N)(=O)=O)ccc21 | 71* | · | · | 1 | · | ·
O=c1c2sccc2n(Cc2cccc(F)c2)c(=O)n1-c1ccc(F)cc1 | 46* | · | · | · | · | ·
COc1ccc(CC(=O)N/N=C(\C)c2cccnc2)cc1 | 32 | · | 10 | 0 | 2 | -13
SMILES | INS-1E GSIS act | E-selectin induc | rRNA inh HTS | RAD54 branch | AF4-AF9 inh | RAD52 anneal inh
Cc1ccc(NC(=O)NNS(=O)(=O)c2ccc(Br)cc2)cc1 | · | · | · | -6 | · | ·
CC(=O)Nc1ccc(Cl)c(-c2nc3ncccc3o2)c1 | 58* | 0 | 5 | 8 | 0 | -12
COc1cccc(-c2ccc3n(c2=O)C[C@H]2[C@H](CO)[C@@H](C(=O)NC4CCC4)[C@@H]3N2C)c1 | 17 | 0 | 1 | 0 | -13 | -5
COc1ccc2cc3c(N)nn(C(=O)Cc4c[nH]c5ccccc45)c3nc2c1 | 5 | · | -33* | · | 14 | -18
CC(C)Cn1c(SC(C)C(=O)Nc2ccc(N3CCOCC3)cc2)nc2ccccc21 (centres undefined) | -5 | · | 5 | · | 14 | -18
CO[C@H]1CN(C)C(=O)c2ccc(NC(=O)C3CC3)cc2OC[C@H](C)N(C(=O)CN(C)C)C[C@H]1C | 1 | 0 | 2 | 3 | 1 | 1
O=C(/C=C/c1ccccc1)N(Cc1ccc(Cl)cc1)C1CCS(=O)(=O)C1 (centres undefined) | -15 | 0 | -22* | 0 | 7 | -14
CC(=O)c1sc(=S)n(Cc2ccccc2)c1C | 4 | 1 | -12 | -2 | -19 | -16
CN(Cc1c(C(=O)N/N=C/c2ccccc2)nnn1-c1nonc1N)c1ccccc1 | -3 | · | -27* | 0 | -7 | -5
CC(=O)c1ccc(NC(=O)C2=CC(c3cccs3)=NS(=O)(=O)N2C)cc1 | · | · | -21* | 1 | 9 | -7
O=C(c1cccs1)N(Cc1ccc(F)cc1)C1CCS(=O)(=O)C1 (centres undefined) | 11 | 1 | 5 | -28 | -2 | 0
O=C(N[C@@H](Cc1cccnc1)C(=O)N1CCC[C@H]1C(=O)NCCc1ccccc1Cl)c1cccs1 | -6 | 0 | -17* | · | · | -15
Cc1noc(C)c1NC(=O)N(C)C[C@H]1Oc2ccc(NC(=O)CCC(F)(F)F)cc2CC(=O)N([C@@H](C)CO)C[C@H]1C | 4 | 0 | 2 | 7 | -10 | 28
COc1ccc(C(=O)NC(=S)NNC(=O)c2ccccc2C)cc1 | · | · | -41* | -3 | 0 | -29
C[C@H]1CN([C@@H](C)CO)C(=O)c2cccc(NS(=O)(=O)c3cn(C)cn3)c2O[C@@H]1CN(C)Cc1ccc(Cl)c(Cl)c1 | -3 | -13 | -2 | -6 | 1 | 9
